In ChEMBL document CHEMBL1144035, “Synthesis, cytostatic and anti-HCV activity of 6-(N-substituted aminomethyl)-, 6-(O-substituted hydroxymethyl)- and 6-(S-substituted sulfanylmethyl)purine nucleosides” (Bioorg Med Chem, 2008):
Active and inactive are the calls of the source. The calls are words filed in the database; no cut-off is given here.

Assays:
HL-60 [1] = test: Cell cycle arrest in human HL60 cells by accumulation at G1 phase after 72 hrs by flow cytometry; format: functional, cell-based
CCRF-CEM [2] = test: Cytostatic activity in human CCRF-CEM cells assessed as inhibition of cell growth after 72 hrs by XTT assay; format: functional, cell-based
HeLa = test: Cytostatic activity in human HeLa S3 cells assessed as inhibition of cell growth after 48 hrs by XTT assay; format: functional, cell-based
CCRF-CEM [3] = test: Cytostatic activity in human CCRF-CEM cells assessed as inhibition of cell growth after 72 hrs; format: functional, cell-based
Procedure, shortened: (§1)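 Cultures from ATCC lines: mouse leukaemia L1210 (CCL 219), human promyelocytic leukaemia HL60 (CCL 240) and human T-lymphoblastoid CCRF-CEM (CCL 119). Growth inhibition was estimated from the cell count in a haematological analyzer (haemocytometer).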

Hepatitis C virus = test: Antiviral activity against Hepatitis C virus 1b after 3 days; format: functional, organism-based, Hepacivirus hominis; settings: genotype 1b, 72 h
HL-60 [4] = test: Cell cycle arrest in human HL60 cells by depletion of cells at S phase after 72 hrs by flow cytometry; format: functional, cell-based
HL-60 [5] = test: Cytostatic activity in human HL60 cells assessed as inhibition of cell growth after 72 hrs by XTT assay; format: functional, cell-based; settings: HL-60, 72 h
HL-60 [6] = test: Cytostatic activity in human HL60 cells assessed as inhibition of cell growth after 72 hrs; format: functional, cell-based; settings: for IC50: HL-60, 72 h; procedure, shortened: as §1
L1210 = test: Cytostatic activity in mouse L1210 cells assessed as inhibition of cell growth after 72 hrs; format: functional, cell-based; settings: for IC50: L1210, 72 h; procedure, shortened: as §1
[7] = Cytotoxicity against human Huh7 cells after 3 days by MTT method; format: functional; settings: Huh-7, 72 h
Procedure, shortened: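 Cellular toxicity was read by MTT in Huh-7 cells carrying the con-1 HCV replicon, in duplicate (N = 2).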

HL-60 [8] = test: Cell cycle arrest in human HL60 cells by accumulation at G2/M phase at 22.5 umol/L by flow cytometry relative to control; format: functional
Procedure, shortened: (§2)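 HL-60 cells exposed to compound for 72 h at the single concentration in the line; the cell-cycle phase fraction is reported as a change relative to untreated control cells.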

HL-60 [9] = test: Cell cycle arrest in human HL60 cells by accumulation at G1 phase at 22.5 umol/L by flow cytometry relative to control; format: functional; procedure, shortened: as §2
HL-60 [10] = test: Cell cycle arrest in human HL60 cells by accumulation at S phase at 22.5 umol/L by flow cytometry relative to control; format: functional; procedure, shortened: as §2
HL-60 [11] = test: Cell cycle arrest in human HL60 cells by accumulation at G1 phase at 5 umol/L after 72 hrs by flow cytometry; format: functional
HL-60 [12] = test: Cell cycle arrest in human HL60 cells by accumulation at G2/M phase at 1 umol/L after 72 hrs by flow cytometry; format: functional
HL-60 [13] = test: Cell cycle arrest in human HL60 cells by accumulation at G2/M phase at 1 umol/L by flow cytometry relative to control; format: functional; procedure, shortened: as §2
MT4 = test: Cytotoxicity against human MT4 cells after 4 days; format: functional; settings: MT4, 96 h
Procedure, shortened: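 Cellular toxicity was measured in MT-4 cells, N = 2.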

HL-60 [14] = test: Cell cycle arrest in human HL60 cells by accumulation at G1 phase at 1 umol/L by flow cytometry relative to control; format: functional; procedure, shortened: as §2
HL-60 [15] = test: Cell cycle arrest in human HL60 cells by accumulation at G2/M phase at 2.5 umol/L after 72 hrs by flow cytometry; format: functional
HL-60 [16] = test: Cell cycle arrest in human HL60 cells by accumulation at G2/M phase at 5 umol/L after 72 hrs by flow cytometry; format: functional
HL-60 [17] = test: Cell cycle arrest in human HL60 cells by accumulation at S phase at 2.5 umol/L after 72 hrs by flow cytometry; format: functional
HL-60 [18] = test: Cell cycle arrest in human HL60 cells by accumulation at G1 phase at 1 umol/L after 72 hrs by flow cytometry; format: functional
HL-60 [19] = test: Cell cycle arrest in human HL60 cells by accumulation at S phase at 1 umol/L by flow cytometry relative to control; format: functional; procedure, shortened: as §2
HL-60 [20] = test: Cell cycle arrest in human HL60 cells by accumulation at S phase at 1 umol/L after 72 hrs by flow cytometry; format: functional
HL-60 [21] = test: Cell cycle arrest in human HL60 cells by accumulation at S phase at 5 umol/L after 72 hrs by flow cytometry; format: functional
HL-60 [22] = test: Cell cycle arrest in human HL60 cells by accumulation at G1 phase at 2.5 umol/L after 72 hrs by flow cytometry; format: functional
HL-60 [23] = test: Cell cycle arrest in human HL60 cells by accumulation at S phase at 3 umol/L by flow cytometry relative to control; format: functional; procedure, shortened: as §2
HL-60 [24] = test: Cell cycle arrest in human HL60 cells by accumulation at G1 phase at 3 umol/L by flow cytometry relative to control; format: functional; procedure, shortened: as §2
HL-60 [25] = test: Cell cycle arrest in human HL60 cells by accumulation at G2/M phase at 3 umol/L by flow cytometry relative to control; format: functional; procedure, shortened: as §2

Compound	Activity (HL-60 [1])	IC50 (CCRF-CEM [2])	Activity (HeLa)	IC50 (CCRF-CEM [3])	EC50 (Hepatitis C virus)	Activity (HL-60 [4])	IC50 (HL-60 [5])	IC50 (HL-60 [6])	Activity (L1210)	CC50 [7]	CC50 (MT4)	IC50 (L1210)	also measured
COCc1ncnc2c1ncn2[C@@H]1O[C@H](CO)[C@@H](O)[C@H]1O	Active	1.14 µM	inactive	6 µM	13 µM	Active	1.68 µM	13 µM	inactive	> 100 µM	–	–	–
OC[C@H]1O[C@@H](n2cnc3c(CSCc4ccccc4)ncnc32)[C@H](O)[C@@H]1O	Active	4.65 µM	inactive	9.2 µM	> 100 µM	–	19.2 µM	10.7 µM	inactive	> 100 µM	–	–	Activity (HL-60 [8]): 0.88%; Activity (HL-60 [9]): 1.99%; Activity (HL-60 [10]): 0.43%
[N-]=[N+]=NCc1ncnc2c1ncn2[C@@H]1O[C@H](CO)[C@@H](O)[C@H]1O	Active	0.34 µM	inactive	0.39 µM	6 µM	Active	0.78 µM	1.88 µM	–	> 250 µM	32 µM	1.59 µM	Activity (HL-60 [11]): 24%; Activity (HL-60 [12]): 10%; Activity (HL-60 [13]): 1.3%; Activity (HL-60 [14]): 1.57%; Activity (HL-60 [15]): 8%; Activity (HL-60 [16]): 8%; Activity (HL-60 [17]): 59%; Activity (HL-60 [18]): 54%; Activity (HL-60 [19]): 0.63%; Activity (HL-60 [20]): 37%; Activity (HL-60 [21]): 69%; Activity (HL-60 [22]): 33%
OC[C@H]1O[C@@H](n2cnc3c(Cn4ccc5ccccc54)ncnc32)[C@H](O)[C@@H]1O	–	1.96 µM	inactive	3.4 µM	7.6 µM	–	9.1 µM	5.7 µM	inactive	> 250 µM	45 µM	–	–
CSCc1ncnc2c1ncn2[C@@H]1O[C@H](CO)[C@@H](O)[C@H]1O	–	3.2 µM	inactive	15 µM	10 µM	–	5 µM	13.4 µM	–	> 100 µM	32 µM	> 30 µM	–
CN(Cc1ncnc2c1ncn2[C@@H]1O[C@H](CO)[C@@H](O)[C@H]1O)c1ccccc1	–	–	inactive	–	21 µM	–	3.4 µM	4 µM	inactive	21 µM	–	–	Activity (CCRF-CEM [3]): inactive; Activity (HL-60 [23]): 0.87%; Activity (HL-60 [24]): 1.12%; Activity (HL-60 [25]): 1.08%
OC[C@H]1O[C@@H](n2cnc3c(Cn4cccn4)ncnc32)[C@H](O)[C@@H]1O	–	–	inactive	–	62 µM	–	–	–	inactive	> 250 µM	48 µM	–	Activity (CCRF-CEM [3]): inactive; Activity (HL-60 [6]): inactive
OCCN(CCO)Cc1ncnc2c1ncn2[C@@H]1O[C@H](CO)[C@@H](O)[C@H]1O	Active	3.72 µM	inactive	6.7 µM	15 µM	Active	4.37 µM	14.7 µM	–	10 µM	–	14.3 µM	–
